# Rows were chosen to be rich in hits. Some 1.6% of all compounds tested hit in one or more screens of this group.
# Neddylation inh – inhibitors of cullin neddylation, primary screen, biochemical, TR-FRET, uHTS, NAE and Ubc12; NEDD8-conjugating enzyme Ubc12 (Homo sapiens) + NEDD8-activating enzyme E1 regulatory …; calls only at 25 µM; AID 651699, 2012; 360,000 tested, 0.58% active; in the data active means inhibition above about 36%
# DNA FID counter – compounds displacing fluorescent DNA intercalator, primary screen, artefact control for HCV NS3 helicase inhibitor project, biochemical, FID fluorescence. DNA fluorescent intercalator displacement. inhibition, % at 7.9 µM. 290,000 tested, 0.17% active; in the data active means inhibition above about 37%;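 further: higher means more ethidium bromide displaced from hairpin DNA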
# RAD54 inh – inhibitors of human RAD54 branch migration, primary screen, biochemical, fluorescence, single point; inhibition, % at 10.4 µM; DNA repair and recombination protein RAD54-like (Homo sapiens), Q92698; 360,000 tested, 0.14% active; AID 602329, 2012; RAD54 Holliday junction branch migration, FAM/BHQ fluorescence;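 active means mean normalized replicate activity at least 40 and at least half of replicates scoring 40 or more; inconclusive means only one of the two criteria met; inactive means mean below 40 and under half of replicates reaching 40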;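 further: inhibitors cause a drop in the FAM fluorescence signal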
# Apaf1 inhib – inhibitors of human Apaf-1 apoptosome, primary screen, biochemical, DEVD-Rh110 fluorescence, uHTS; reconstituted apoptosome caspase-3 activity; inhibition, % at 20 µM; 330,000 tested, 0.71% active; active means inhibition of at least 40% at 20 µM
#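 Assay system – apoptosome proteins · Medium – Hepes buffer, pH 7.5 · Also added – cytochrome c with DEVD-Rh110 · Timing – 30 min compound preincubation, 50 min activation, room temperature · Detection – Rh110 fluorescence, excitation 480 nm, emission 540 nm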
# RAD52 inh – RAD52 DNA annealing inhibitors, primary screen, biochemical, FRET, single point, set 2; inhibition, % at 18.7 µM; 360,000 tested, 0.46% active; recombinant RAD52 DNA annealing, FRET fluorescence;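 active means every replicate showing at least 50% inhibition; inconclusive means mean inhibition at least 50% but not in every replicate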
# Target sequence (P43351 whole entry, looked up): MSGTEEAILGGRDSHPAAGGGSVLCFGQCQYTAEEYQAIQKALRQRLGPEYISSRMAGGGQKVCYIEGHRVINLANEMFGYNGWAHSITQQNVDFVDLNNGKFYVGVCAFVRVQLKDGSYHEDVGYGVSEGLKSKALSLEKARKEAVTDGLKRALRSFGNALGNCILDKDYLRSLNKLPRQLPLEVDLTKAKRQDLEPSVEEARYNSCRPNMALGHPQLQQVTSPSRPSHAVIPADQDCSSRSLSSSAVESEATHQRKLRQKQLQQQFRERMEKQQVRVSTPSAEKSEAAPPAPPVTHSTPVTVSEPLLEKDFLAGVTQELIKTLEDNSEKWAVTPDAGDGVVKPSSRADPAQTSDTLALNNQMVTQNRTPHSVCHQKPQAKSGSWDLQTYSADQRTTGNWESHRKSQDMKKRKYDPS
# UBC13 inh – UBC13 polyubiquitin chain formation inhibitors, primary screen, biochemical, TR-FRET, uHTS; Ubiquitin-conjugating enzyme E2 N (Homo sapiens), P61088; inhibition, % at 20 µM; 330,000 tested, 0.47% active; in the data active means inhibition above about 45%, passing the limit was not always enough; inconclusive means no clear call, values can overlap the other calls
# Target sequence (P61088 whole entry, looked up): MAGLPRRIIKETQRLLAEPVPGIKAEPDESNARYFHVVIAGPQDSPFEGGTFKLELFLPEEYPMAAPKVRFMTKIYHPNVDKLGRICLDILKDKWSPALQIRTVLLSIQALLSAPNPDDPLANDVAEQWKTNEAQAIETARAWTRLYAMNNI
# RAD52 DNA ctr – DNA-binding compounds via dye displacement, dose response, artefact control for RAD52 inhibitor project, biochemical, fluorescence polarization, cherry-pick. shares compounds with RAD52 inh. Salmon sperm DNA/acridine orange FP displacement. AC50, µM. 1,000 tested, 8% active;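 active means fitted half-maximal concentration for signal loss at or below twice the highest dose tested, in every separate run, actives reach about 64 µM in these data; inconclusive means runs disagree, or flat partial signal loss, or poor fit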
# Hits are given with their value; . = inactive; ? = inconclusive; / = no result shown.
SMILES,Neddylation inh,DNA FID counter,RAD54 inh,Apaf1 inhib,RAD52 inh,UBC13 inh,RAD52 DNA ctr
CC[n+]1c(C=C2C=C(C)OC(C)=C2)sc2ccccc21,.,.,/,.,58.7,.,.
Cc1cc(C(=O)OC(C)C(=O)NC2CCCCC2C)c2ccccc2n1 (stereo not drawn),.,/,.,/,50.9,/,.
CN[C@H]1C[C@H]2c3[nH]c4ccc(-c5cccc(C)c5)cc4c3CCN2C[C@H]1[C@H](C)O,.,/,.,/,58.5,/,.
O=C1NCCc2c1[nH]c1ccccc21,.,.,/,.,/,.,/
C[C@@H]1CN([C@@H](C)CO)C(=O)c2cc(C#Cc3cccc(F)c3)cnc2O[C@H]1CN(C)CC1CCCC1,/,/,.,/,.,/,/
Oc1ccccc1C=NCCN1CCN(CCN=Cc2ccccc2O)C1c1ccccc1O (stereo not drawn),.,/,.,/,66,/,.
Cc1nc2cc(Oc3nc(NCCN(C)C)nc4ccsc34)ccc2s1,.,/,.,/,78.0,/,.
COc1cccc(-c2cnc3c(c2)C(=O)N([C@@H](C)CO)C[C@@H](C)[C@H](CN(C)Cc2ccncc2)O3)c1,/,/,.,/,.,/,/
CO[C@@H]1CN(C)C(=O)c2cc(NC(=O)Nc3c(C)noc3C)ccc2OC[C@H](C)N(CCC(F)(F)F)C[C@H]1C,/,/,.,/,.,/,/
CN(C)C(=O)c1ccc(-c2ccc([C@@H]3[C@@H](CO)N4C(=O)CN(C(=O)C5CC5)C[C@@H]34)cc2)cc1,/,/,/,/,.,/,/
C[C@H]1CN([C@@H](C)CO)C(=O)Cc2cc(NC(=O)CCCCCC(=O)Nc3ccccc3N)ccc2O[C@@H]1CN(C)C(=O)Nc1ccc(C(F)(F)F)cc1,/,/,.,/,/,/,/
Oc1ccccc1C=NCCCCCCN=Cc1ccccc1O,.,.,.,.,59,.,.
CC1=CC(C)(C)N=C(Nc2nc(C)c3cc(C)cc(C)c3n2)N1,.,.,.,.,79.0,.,.
COc1cccc2sc3ccc(C#CC4(N)CCCCC4)cc3c(=O)c12,.,.,?,.,89.6,?,.
Cc1cccc(OCC(=O)Nc2ccc3c(c2)nc(CN2CCCCC2)n3C)c1,.,.,/,.,66.7,.,.
C[C@H](CO)N1C[C@H](C)[C@@H](CN(C)C(=O)c2ccc(F)cc2)Oc2ncc(-c3ccc(F)cc3)cc2C1=O,/,/,.,/,.,/,/
C[C@@H]1CN([C@H](C)CO)C(=O)CCCn2nncc2CO[C@H]1CN(C)C(=O)Nc1ccccc1F,/,/,.,/,.,/,/
C[C@@H]1CN([C@H](C)CO)S(=O)(=O)c2ccc(-c3cccc(C#N)c3)cc2O[C@H]1CN(C)C(=O)C1CC1,/,/,.,/,.,/,/
O=C(Nc1cccc2cccnc12)c1ccc2c(c1)OCCO2,.,.,.,.,/,.,/
O=C(NC[C@H]1CC[C@H]2[C@H](CN2Cc2nccs2)O1)C1CCC1,/,/,/,/,.,/,/
CN(C)CC/C=C1\c2ccc(F)cc2Sc2cc(F)c(Cl)cc21,.,/,.,.,71,.,.
COc1ccc(S(=O)(=O)N(C)C[C@@H]2Oc3ccc(NC(=O)CCCN(C)C)cc3C(=O)N([C@@H](C)CO)C[C@@H]2C)cc1,/,/,.,/,.,/,/
CCN1CCc2nc(N)sc2C1,.,.,/,.,69,.,.
C/C(=N\NC(=O)c1nnn(-c2nonc2N)c1CN1CCC(C)CC1)c1ccc(Br)cc1,.,/,.,/,72.0,/,.
CCCNC(=O)[C@@H]1N[C@@H]2c3ccc(C4=CCCCC4)c(=O)n3C[C@@H]2[C@H]1CO,/,/,.,/,.,/,/
SMILES,Neddylation inh,DNA FID counter,RAD54 inh,Apaf1 inhib,RAD52 inh,UBC13 inh,RAD52 DNA ctr
Cc1ccc(S(=O)(=O)N2CCN(S(=O)(=O)N3CCC(C)CC3)CC2)c(C)c1,.,.,.,.,.,.,/
COc1cccc(CN2C[C@@H]3N[C@H](C2)C3c2ccc(-c3ccncc3)cc2)c1 (stereo partly drawn),/,/,/,/,.,/,/
CCN1CCN(Cc2ccc(NC(=O)c3cccc(-c4ccc5nc(NC(=O)C6CC6)sc5n4)c3)cc2C(F)(F)F)CC1,/,/,/,/,66.6,/,.
O=C(C[n+]1ccc2ccccc2c1)c1ccc2ccc3ccccc3c2c1,.,/,/,/,89.9,/,.
CCCN1[C@@H]2Cn3c(ccc(-c4ccncc4)c3=O)[C@H]1[C@@H](C(=O)N1CCCCC1)[C@@H]2CO,/,/,.,/,.,/,/
C[C@@H]1CNCCN1c1ccc(N2CCS(=O)(=O)CC2)c(C#N)c1,/,/,/,/,55,/,.
CN(C)CCNc1nc(Oc2cccc(F)c2)c2sccc2n1,.,/,.,/,58.2,/,.
Nc1nc(-c2ccco2)c(-c2ccco2)s1,.,.,/,.,/,.,/
COc1cccc(CNCCSc2nnnn2C)c1OC,.,.,.,.,103.4,.,.
Cc1noc(C)c1NC(=O)N(C)C[C@@H]1Oc2ccc(NC(=O)Nc3cccc4ccccc34)cc2C(=O)N([C@H](C)CO)C[C@@H]1C,/,/,.,/,.,/,/
COc1ccc(-n2cc(CN[C@H]3CCCCNC3=O)c(-c3cccc(F)c3)n2)cc1,/,.,.,.,.,.,/
COc1ccc(/C=C/C(=O)OCC(=O)Nc2nnc(-c3ccccc3)o2)c(OC)c1,.,/,.,/,.,/,/
NCCCC[C@H]1CNC(=S)N1CCCCC1CCCCC1,.,.,.,.,85.6,.,.
CCCC#Cc1ccc2c(c1)O[C@H](CN(C)C(=O)c1ccccn1)[C@H](C)CN([C@H](C)CO)S2(=O)=O,/,/,.,/,.,/,/
CCCC[C@@H]1CNC(=O)C(=O)N1CCCCC1CCCCC1,.,/,/,/,.,/,/
CN(C)CC/C=C1\c2ccccc2Sc2cc(F)c(Cl)cc21,.,/,/,.,63,.,.
CCCN1CCN(CCCNC(=O)CCn2nc(-c3ccccc3)ccc2=O)CC1,.,.,.,.,.,.,/
CN(C)CC/C=C1/c2ccc(F)cc2Sc2ccc(Cl)cc21,.,/,.,.,62,.,.
CCOc1ccc(CCN2C(=S)N([C@@H](Cc3ccc(O)cc3)CN3CCC[C@@H]3CN3C(=S)NC[C@@H]3CC(C)C)C[C@@H]2Cc2ccc(O)cc2)cc1,.,/,.,/,67,/,.
CC1CCCCN1CCNC(=O)c1cc2c(-c3ccccc3F)nn(C)c2s1 (stereo not drawn),/,.,.,.,56,.,.
CC[C@@H](C)[C@@H]1CN([C@@H](C)CN2CCC[C@H]2CN2C(N)=NC[C@H]2CC(C)C)C(=N)N1CCCC1CCCC1,.,/,.,.,.,.,/
CN(C)CC/C=C1\c2cc(Cl)ccc2Sc2cc(F)c(F)cc21,.,/,/,.,62,.,.
Cc1noc(C)c1S(=O)(=O)Nc1ccc2c(c1)C(=O)N([C@@H](C)CO)C[C@H](C)[C@H](CN(C)Cc1ccc3c(c1)OCO3)OCCCC[C@@H](C)O2,/,/,.,/,.,/,/

# Source: PubChem BioAssay
